The text below walks through data of ChEMBL document CHEMBL1138981, “Synthesis and SAR of 1,2-trans-(1-hydroxy-3-phenylprop-1-yl)cyclopentane carboxamide derivatives, a new class of sodium channel blockers” (Bioorg Med Chem Lett, 2006).

The structures appear in SMILES notation.

Data set [1] deals with T1, hERG (KCNH2) (Homo sapiens, UniProt Q12809). Nature of the data set: (§1) Displacement of [35S]-labeled MK499 from hERG at 10 uM. The following applies: probe [35S]-MK499.
Data set [2] concerns the target Sodium channel protein type 9 subunit alpha (Homo sapiens, UniProt Q15858). Nature of the data set: Inhibition of peripheral nerve sodium channel NaV1.7.
Data set [3] in a line: (§2) Stability in human liver microsome after 1 hr. The following applies: liver microsomes, read-out: Stability. It counts as ADME, microsomes. (In general: Liver microsomes are a subcellular fraction often used to study metabolism.)
The nature of data set [4]: (§3) Oral bioavailability in rat. The class given is ADME, organism-based. The conditions noted are these: in vivo.
Data set [5] concerns Rattus norvegicus. Nature of the data set: Anti-allodynic efficacy in rat chronic pain model at 3 mg/kg, po. It counts as ADME, organism-based. Set-up: dose 3 mg/kg, route oral. The conditions noted are these: in vivo. The gist of the method: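 Chronic inflammatory pain induced in rats by intradermal injection of complete Freund's adjuvant (CFA). The read-out was reversal of CFA-induced allodynia after oral dosing.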

Data set [6] in a line: (§4) Half life in rat at 1 mg/kg, iv. The conditions noted are these: in vivo. On the set-up: dose 1 mg/kg, route intravenous. It counts as ADME, organism-based.
The test system of data set [7] is Rattus norvegicus. The experiment in a line: AUC in rat at 2 mg/kg, po. It counts as ADME, organism-based, Plasma. Set-up: dose 2 mg/kg, route oral. The following applies: in vivo.
Data set [8] can be described thus: Cmax in rat at 2 mg/kg, po. Set-up: dose 2 mg/kg, route oral. The conditions noted are these: in vivo. It counts as ADME, organism-based.
The nature of data set [9]: Plasma clearance in rat at 1 mg/kg, iv. Set-up: dose 1 mg/kg, route intravenous. The class given is ADME, organism-based.
For data set [10], the target named is Voltage-gated inwardly rectifying potassium channel KCNH2 (Homo sapiens, UniProt Q12809). The description is as §1. The conditions noted are these: 10 µM.
For the next data set, the system named is Liver microsomes. Described as §2. The class given is ADME. The conditions noted are these: microsomes, 1 h.
Data set [11] has as its system Rattus norvegicus. The description is as §3. The class given is ADME, organism-based. The conditions noted are these: in vivo.
The subject of data set [12] is Rattus norvegicus. The experiment in a line: (§5) Cmax in rat at 3 mg/kg, po. The conditions noted are these: in vivo. Set-up: dose 3 mg/kg, route oral. The class given is ADME, organism-based.
Data set [13] has as its system Rattus norvegicus. Nature of the data set: AUC in rat at 3 mg/kg, po. It counts as ADME, organism-based, Plasma. On the set-up: dose 3 mg/kg, route oral. The following applies: in vivo.
In data set [14] the target is T1, hERG (KCNH2). The experiment in a line: Displacement of [35S]-labeled MK499 from hERG at 1 uM. The conditions noted are these: probe [35S]-MK499.
Data set [15] has as its system Rattus norvegicus. Described as §4. It counts as ADME, organism-based. Set-up: dose 1 mg/kg, route intravenous. The following applies: in vivo.
The nature of data set [16]: as §5. It counts as ADME, organism-based. Set-up: dose 3 mg/kg, route oral. The conditions noted are these: in vivo.

T1 sequence (Q12809 whole entry): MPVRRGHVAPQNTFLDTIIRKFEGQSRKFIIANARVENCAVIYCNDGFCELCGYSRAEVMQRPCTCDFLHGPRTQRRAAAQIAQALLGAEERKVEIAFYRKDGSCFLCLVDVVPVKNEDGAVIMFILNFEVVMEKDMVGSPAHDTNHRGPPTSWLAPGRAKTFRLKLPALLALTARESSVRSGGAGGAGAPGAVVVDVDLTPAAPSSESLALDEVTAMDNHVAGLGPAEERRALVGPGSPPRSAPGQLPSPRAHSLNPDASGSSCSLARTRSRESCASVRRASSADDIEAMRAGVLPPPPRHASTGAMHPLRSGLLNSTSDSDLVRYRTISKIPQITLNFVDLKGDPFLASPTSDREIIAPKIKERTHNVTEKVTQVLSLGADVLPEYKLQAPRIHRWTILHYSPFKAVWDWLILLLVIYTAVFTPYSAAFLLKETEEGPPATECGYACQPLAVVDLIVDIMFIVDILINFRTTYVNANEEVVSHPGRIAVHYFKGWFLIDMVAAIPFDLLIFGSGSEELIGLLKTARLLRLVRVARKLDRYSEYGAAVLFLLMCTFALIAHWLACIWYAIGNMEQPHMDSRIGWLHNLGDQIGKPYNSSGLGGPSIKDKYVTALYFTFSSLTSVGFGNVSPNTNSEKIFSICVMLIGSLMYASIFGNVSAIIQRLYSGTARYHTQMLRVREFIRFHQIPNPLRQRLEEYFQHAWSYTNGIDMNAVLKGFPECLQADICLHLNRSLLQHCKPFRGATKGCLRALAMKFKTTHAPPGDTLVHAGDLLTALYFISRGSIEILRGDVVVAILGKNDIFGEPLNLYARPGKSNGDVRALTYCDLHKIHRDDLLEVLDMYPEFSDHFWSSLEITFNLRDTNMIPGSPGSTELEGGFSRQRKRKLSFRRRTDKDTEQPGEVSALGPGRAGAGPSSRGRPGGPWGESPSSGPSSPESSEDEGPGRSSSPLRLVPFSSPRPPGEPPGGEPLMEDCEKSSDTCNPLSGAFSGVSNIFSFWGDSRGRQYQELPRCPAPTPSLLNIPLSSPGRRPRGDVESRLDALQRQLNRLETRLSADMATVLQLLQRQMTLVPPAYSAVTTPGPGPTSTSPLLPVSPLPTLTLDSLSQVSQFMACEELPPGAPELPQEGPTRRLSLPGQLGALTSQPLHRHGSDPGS
Sodium channel protein type 9 subunit alpha, sequence (Q15858 whole entry): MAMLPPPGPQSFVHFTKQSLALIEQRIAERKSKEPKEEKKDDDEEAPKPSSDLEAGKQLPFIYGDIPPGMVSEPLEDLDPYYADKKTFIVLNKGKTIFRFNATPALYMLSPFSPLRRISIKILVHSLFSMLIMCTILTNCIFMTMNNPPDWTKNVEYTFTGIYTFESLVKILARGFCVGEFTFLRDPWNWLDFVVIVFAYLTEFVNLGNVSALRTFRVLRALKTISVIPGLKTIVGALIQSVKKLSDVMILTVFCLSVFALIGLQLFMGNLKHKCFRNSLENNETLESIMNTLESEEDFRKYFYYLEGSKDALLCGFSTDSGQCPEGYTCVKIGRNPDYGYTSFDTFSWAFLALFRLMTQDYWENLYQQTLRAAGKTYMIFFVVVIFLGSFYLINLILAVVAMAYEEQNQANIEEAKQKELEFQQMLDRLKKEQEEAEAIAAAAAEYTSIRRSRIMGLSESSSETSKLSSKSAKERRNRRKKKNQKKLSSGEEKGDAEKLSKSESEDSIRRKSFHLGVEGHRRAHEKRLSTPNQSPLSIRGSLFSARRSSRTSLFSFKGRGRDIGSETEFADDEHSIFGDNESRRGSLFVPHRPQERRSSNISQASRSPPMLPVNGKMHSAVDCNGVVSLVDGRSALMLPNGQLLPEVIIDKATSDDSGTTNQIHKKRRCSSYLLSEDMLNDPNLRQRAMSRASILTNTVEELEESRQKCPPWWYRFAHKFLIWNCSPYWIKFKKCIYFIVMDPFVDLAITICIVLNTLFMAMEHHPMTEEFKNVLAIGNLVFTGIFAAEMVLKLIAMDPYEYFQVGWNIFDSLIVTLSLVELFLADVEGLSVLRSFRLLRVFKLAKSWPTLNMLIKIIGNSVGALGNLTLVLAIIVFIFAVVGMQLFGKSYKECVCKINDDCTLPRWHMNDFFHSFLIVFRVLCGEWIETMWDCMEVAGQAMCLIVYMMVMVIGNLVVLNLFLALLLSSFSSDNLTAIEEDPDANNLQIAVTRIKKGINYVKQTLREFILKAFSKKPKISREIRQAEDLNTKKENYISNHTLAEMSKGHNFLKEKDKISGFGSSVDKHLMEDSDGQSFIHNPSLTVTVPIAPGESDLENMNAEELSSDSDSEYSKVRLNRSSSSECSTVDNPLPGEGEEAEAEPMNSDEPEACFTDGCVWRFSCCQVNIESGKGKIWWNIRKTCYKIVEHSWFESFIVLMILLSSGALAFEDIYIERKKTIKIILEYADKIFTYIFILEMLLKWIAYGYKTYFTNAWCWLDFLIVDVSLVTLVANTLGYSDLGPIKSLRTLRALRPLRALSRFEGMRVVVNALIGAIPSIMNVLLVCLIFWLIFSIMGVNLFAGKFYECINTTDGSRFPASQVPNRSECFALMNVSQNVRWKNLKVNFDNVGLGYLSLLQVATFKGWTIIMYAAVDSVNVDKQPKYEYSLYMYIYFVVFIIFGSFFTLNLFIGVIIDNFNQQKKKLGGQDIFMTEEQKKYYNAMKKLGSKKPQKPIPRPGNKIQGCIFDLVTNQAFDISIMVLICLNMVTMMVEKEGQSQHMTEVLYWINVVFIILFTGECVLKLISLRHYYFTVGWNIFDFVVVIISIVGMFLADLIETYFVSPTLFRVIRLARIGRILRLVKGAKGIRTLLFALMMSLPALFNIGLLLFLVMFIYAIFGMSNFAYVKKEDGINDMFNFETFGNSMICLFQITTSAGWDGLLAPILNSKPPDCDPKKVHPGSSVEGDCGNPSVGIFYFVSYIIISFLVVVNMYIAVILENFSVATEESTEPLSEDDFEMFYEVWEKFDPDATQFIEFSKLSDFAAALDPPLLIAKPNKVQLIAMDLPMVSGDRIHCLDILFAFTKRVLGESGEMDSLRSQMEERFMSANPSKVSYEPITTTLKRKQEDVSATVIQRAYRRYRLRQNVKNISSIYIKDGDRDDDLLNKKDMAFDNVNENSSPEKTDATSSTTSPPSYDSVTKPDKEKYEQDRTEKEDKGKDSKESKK
Voltage-gated inwardly rectifying potassium channel KCNH2, sequence (Q12809 whole entry): as the sequence (Q12809 whole entry) above

In general, inhibition refers to the share of the control response that was lost under treatment. A low value points to little suppression. One may read the IC50 as the point on the concentration scale where inhibition reaches its midpoint. Lower therefore signals greater potency in that assay. `O=C(NCc1ccccc1)[C@@H]1CCC[C@H]1C(O)CCc1cccc(OC(F)(F)F)c1` (relative stereo) returned an inhibition at 10 µM on hERG (KCNH2) [1] of 89%. In data set [2], this molecule yielded an IC50 of 0.23 µM.
The molecule `CN(Cc1ccccc1)C(=O)[C@@H]1CCC[C@H]1C(=O)NCc1ccc(OC(F)(F)F)cc1` (relative stereo) registered an IC50 in data set [2] of 1.49 µM.
As to `O=C(NCc1cc(Cl)cc(Cl)c1)[C@@H]1CCC[C@H]1C(O)CCc1ccc(OC(F)(F)F)cc1` (relative stereo), testing at 10 µM on hERG (KCNH2) [1] gave an inhibition of 93%. Besides, in data set [2], the IC50 was 0.87 µM.
`OC(CCc1ccccc1)[C@@H]1CCC[C@H]1COCc1cc(Cl)cc(Cl)c1` (relative stereo) came in with an inhibition at 10 µM on hERG (KCNH2) [1] of 59%. Also, in data set [2], the IC50 was found to be 1.11 µM.
The matching figures for `O=C(NCc1ccccc1C(F)(F)F)[C@@H]1CCC[C@H]1C(O)CCc1cccc(OC(F)(F)F)c1` (relative stereo): 78% and 0.44 µM.
Turning to `OC(CCc1ccccc1)[C@@H]1CCC[C@H]1OCCc1ccc(OC(F)(F)F)cc1` (relative stereo), on hERG (KCNH2) [1], the inhibition at 10 µM came to 70%. Also, the IC50 in data set [2] was greater than 3 µM.
As a reminder, the bioavailability is dose-corrected exposure relative to a reference, in per cent. Usually half-life stands for the time in which the quantity being followed falls by half. Broadly, the AUC is the area under the concentration-time curve, a measure of exposure. A high value points to high exposure. What is called Cmax is the peak of the concentration-time curve. A word on the clearance: it is the rate of elimination divided by the concentration. Read a high clearance as a high capacity for elimination. As for `CN(Cc1ccc(-c2ccccc2S(N)(=O)=O)cc1)C(=O)[C@@H]1CCC[C@H]1C(=O)NCc1ccc(OC(F)(F)F)cc1` (relative stereo), the remaining at 1 h in data set [3] came out at 4%. On hERG (KCNH2) [1], at 10 µM the inhibition was 54%. In [4], this molecule returned a bioavailability of 44%. Further, the Efficacy with Rattus norvegicus [5] came to 43%. In addition, in data set [6], the half-life was 1 h. The molecule also displayed an IC50 in [2] of 0.29 µM. Moreover, the AUC with Rattus norvegicus [7] came to 1.8 µM·h. In [8], this molecule came in with a Cmax of 1000 nM. This molecule also had a clearance in data set [9] of 14 mL/min/kg.
In turn, `O=C(NCc1ccccc1)[C@@H]1CCC[C@H]1C(O)CCc1ccccc1OC(F)(F)F` (relative stereo) registered an inhibition at 10 µM at hERG (KCNH2) [1] of 92%. Moreover, in [2], the IC50 came to 0.32 µM.
For orientation: Inhibition means the percentage by which the read-out fell short of the control. Read a high Inhibition as strong suppression. `O=C(NCc1ccccc1)[C@@H]1CCC[C@H]1C(O)CCc1ccc(OC(F)(F)F)cc1` (stereo in doubt; 13A) returned an Inhibition in [10] of 68%. The same molecule displayed an IC50 in data set [2] of 0.52 µM.
On to `OC(CCc1ccccc1)[C@@H]1CCC[C@H]1COCc1ccc(OC(F)(F)F)cc1` (relative stereo), for which the inhibition at 10 µM on hERG (KCNH2) [1] was determined as 65%. Also, in [2], the IC50 was found to be 0.82 µM.
For `O=C(NCc1cc(Cl)cc(Cl)c1)[C@@H]1CCC[C@H]1C(O)CCc1ccccc1OC(F)(F)F` (relative stereo), on hERG (KCNH2) [1], testing at 10 µM gave an inhibition of 73%. In data set [2], half-maximal inhibition (IC50) was put at 1.15 µM.
The matching figures for `COc1ccc(CCC(O)[C@@H]2CCC[C@H]2C(=O)NCc2cc(Cl)cc(Cl)c2)cc1` (relative stereo): 70% and 1.21 µM.
For the molecule `O=C(NCc1ccccc1)[C@@H]1CCC[C@H]1C(O)CCc1ccc(OC(F)(F)F)cc1` (stereo in doubt; 13B), the Stability in the data set on Liver microsomes was determined as 49%. On hERG (KCNH2) [1], this molecule showed an inhibition at 10 µM of 60%. The F in the data set with Rattus norvegicus [11] was 65%. Further, the Efficacy in the data set with Rattus norvegicus [5] is 31%. The molecule further gave a half-life in data set [6] of 1.6 h. The molecule also gave an IC50 in data set [2] of 0.36 µM. In the data set on Rattus norvegicus [12], this molecule displayed a peak concentration (Cmax) of 2300 nM. For the same molecule, in [9], the clearance was 9 mL/min/kg. For the same molecule, the AUC in the data set on Rattus norvegicus [13] was 9 µM·h.
Turning to `O=S(=O)(NC[C@@H]1CCC[C@H]1C(O)CCc1ccccc1)c1cc(Cl)cc(Cl)c1` (relative stereo), at 10 µM the inhibition on hERG (KCNH2) [1] was 90%. In data set [2], the IC50 is greater than 3 µM.
In [2], `CS(=O)(=O)c1ccc(CCC(O)[C@@H]2CCC[C@H]2C(=O)NCc2ccc(OC(F)(F)F)cc2)cc1` (relative stereo) registered an IC50 greater than 3 µM.
As for `O=C(NCc1ccccc1)[C@@H]1CCC[C@H]1C(O)CCc1ccccc1` (relative stereo), in data set [2], the IC50 was greater than 3 µM.
Molecule `O=C(NC[C@@H]1CCC[C@H]1C(O)CCc1ccccc1)c1cc(Cl)cc(Cl)c1` (relative stereo) returned an inhibition at 10 µM at hERG (KCNH2) [1] of 79%. The molecule also showed an IC50 in data set [2] greater than 3 µM.
The molecule `O=C(NC[C@@H]1CCC[C@H]1C(O)CCc1ccccc1)c1ccc(OC(F)(F)F)cc1` (relative stereo) gave an inhibition at 1 µM at hERG (KCNH2) [14] of 45%. For the same molecule, on hERG (KCNH2) [1], the inhibition at 10 µM amounted to 84%. In data set [2], this molecule displayed an IC50 of 0.33 µM.
For `OC(CCc1ccccc1)[C@@H]1CCC[C@H]1OCCc1cc(Cl)cc(Cl)c1` (relative stereo), the inhibition at 10 µM at hERG (KCNH2) [1] worked out at 40%. In addition, the IC50 in [2] is greater than 3 µM.
Consider `O=C(NCc1ccccc1)[C@@H]1CCC[C@H]1C(O)CCc1ccc(OC(F)(F)F)cc1` (stereo in doubt; 13), for which the Stability with Liver microsomes was 13%. For the same molecule, the Inhibition in data set [10] came out at 52%. For the same molecule, in the data set on Rattus norvegicus [11], the F was determined as 40%. Further, the Efficacy in the data set on Rattus norvegicus [5] is recorded as 25%. Besides, the T1/2 in the data set with Rattus norvegicus [15] turned out to be 1.6 h. For the same molecule, the IC50 in data set [2] stood at 0.64 µM. In addition, in data set [16], the Cmax came to 1900 nM. This molecule returned an AUC in the data set with Rattus norvegicus [13] of 5.3 µM·h.
Molecule `O=S(=O)(NC[C@@H]1CCC[C@H]1C(O)CCc1ccccc1)c1ccc(OC(F)(F)F)cc1` (relative stereo) had an inhibition at 10 µM at hERG (KCNH2) [1] of 90%. Besides, the IC50 in data set [2] is 0.63 µM.
The molecule `O=C(NCc1cc(Cl)cc(Cl)c1)[C@@H]1CCC[C@H]1C(O)CCc1cccc(OC(F)(F)F)c1` (relative stereo) gave an inhibition at 10 µM on hERG (KCNH2) [1] of 87%. In addition, the midpoint of inhibition in [2], the IC50, lay at 0.44 µM.
`O=C(NCc1cc(Cl)cc(Cl)c1)[C@@H]1CCC[C@H]1C(O)CCc1ccccc1` (relative stereo) came in with an inhibition at 10 µM at hERG (KCNH2) [1] of 91%. For the same molecule, the IC50 in data set [2] amounted to 0.98 µM.
